Source: ChEMBL document CHEMBL1153793, “New pyridone, thioxopyridine, pyrazolopyridine and pyridine derivatives that modulate inflammatory mediators in stimulated RAW 264.7 murine macrophage” (Eur J Med Chem, 2009)
The source made the active and inactive calls. The calls are words filed in the database; no cut-off is given here.

Assays:
[1] = tested on: RAW264.7; assay: Cytotoxicity against mouse RAW264.7 cells assessed as cell viability after 24 hrs by MTT assay; format: cell-based; conditions: RAW264.7, 24 h, in the assay text read “MTT assay” for “ultra gel clot assay”
Method in brief: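 RAW 264.7 macrophages (5×10^4 cells/well) exposed 24 h at 37 °C to a range of compound concentrations, then read by MTT reduction to formazan, solubilised in acidic isopropanol. Viability expressed as mean % of untreated cells (n = 4); 1000 U/ml M-CSF as positive control. IC50 derived.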

[2] = Antioxidant activity assessed as superoxide radical scavenging activity; format: functional
Method in brief: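 Non-cellular assay; superoxide generated by oxidation of 50 µM hypoxanthine with 12 mU xanthine oxidase. Scavenging followed as the rate of nitroblue tetrazolium reduction to formazan. SC50 taken from dose-dependent curves of serial dilutions; superoxide dismutase as standard inhibitor.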

[3] = tested on: RAW264.7; assay: Effect on inflammatory mediators in mouse RAW264.7 cells assessed as COX-2 accumulation at 20% IC50 after 24 hrs by dot immunoblotting; format: functional
Method in brief: (§1)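 20 µg lysate protein dot-blotted, probed with anti-mouse COX-2 or 5-LO, detected by HRP/OPD and normalised to β-actin.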

[4] = tested on: RAW264.7; assay: Effect on inflammatory mediators in mouse RAW264.7 cells assessed as TNF-alpha accumulation at 20% IC50 after 24 hrs by ELISA; format: functional
[5] = tested on: RAW264.7; assay: Effect on inflammatory mediators in mouse RAW264.7 cells assessed as PGE2 accumulation at 20% IC50 after 24 hrs by ELISA; format: functional
[6] = tested on: RAW264.7; assay: Effect on inflammatory mediators in LPS-stimulated mouse RAW264.7 cells assessed as COX-2 accumulation at 20% IC50 after 24 hrs by dot immunoblotting; format: functional; method in brief: as §1
[7] = tested on: RAW264.7; assay: Effect on inflammatory mediators in mouse RAW264.7 cells assessed as 5-LO accumulation at 20% IC50 after 24 hrs by dot immunoblotting; format: functional; method in brief: as §1
[8] = Hydroxyl radical scavenging activity assessed as trolox equivalents at 1 uM by ORAC assay; format: functional
Method in brief: (§2)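 β-Phycoerythrin fluorescence decay followed kinetically for 2 h at 37 °C with 1 µM compound, against peroxyl and hydroxyl radicals. One ORAC unit = net protection given by 1.0 µM Trolox.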

[9] = tested on: RAW264.7; assay: Induction of phagocytosis in mouse RAW264.7 cells assessed as phagocytic activity against FITC-zymosan after 1 hr by fluorimetry; format: functional, cell-based
Method in brief: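 Cells at 1×10^5/well in phenol red-free RPMI-1640 rested 24 h, then given compound for 1 h. FITC-zymosan added for a further 1 h; cells washed three times and lysed with Triton X-100. Fluorescence read at 485/530 nm and expressed relative to untreated cells (100%).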

[10] = tested on: RAW264.7; assay: Effect on inflammatory mediators in mouse RAW264.7 cells assessed as nitrite accumulation at 20% IC50 after 24 hrs by Griess assay; format: functional
[11] = tested on: RAW264.7; assay: Effect on inflammatory mediators in LPS-stimulated mouse RAW264.7 cells assessed as 5-LO accumulation at 20% IC50 after 24 hrs by dot immunoblotting; format: functional; method in brief: as §1
[12] = tested on: RAW264.7; assay: Effect on inflammatory mediators in LPS-stimulated mouse RAW264.7 cells assessed as TNF-alpha accumulation at 20% IC50 after 24 hrs by ELISA; format: functional
[13] = tested on: RAW264.7; assay: Effect on mouse RAW264.7 cell function assessed as FITC-LPS binding to macrophage after 15 mins by fluorimetry; format: functional, cell-based
Method in brief: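 5×10^5 RAW 264.7 cells pre-incubated 15 min at 37 °C with compound in RPMI-1640 plus 10% FBS as the CD14/LBP source. FITC-LPS (200 ng/ml) then added for 1 h. After PBS wash, fluorescence read at ex 485/em 530 nm and median fluorescence intensity reported.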

[14] = tested on: RAW264.7; assay: Effect on inflammatory mediators in LPS-stimulated mouse RAW264.7 cells assessed as PGE2 accumulation at 20% IC50 after 24 hrs by ELISA; format: functional
[15] = tested on: RAW264.7; assay: Effect on inflammatory mediators in LPS-stimulated mouse RAW264.7 cells assessed as nitrite accumulation at 20% IC50 after 24 hrs by Griess assay; format: functional
[16] = Peroxyl radical scavenging activity assessed as trolox equivalents at 1 uM by ORAC assay; method in brief: as §2
[17] = tested on: RAW264.7; assay: Effect on inflammatory mediators in mouse RAW264.7 cells assessed as 5-LO accumulation at 20 uM after 24 hrs by dot immunoblotting; format: functional
Method in brief: (§3)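 Cells treated 24 h with 20 µM compound, with or without LPS (1 µg/ml). 20 µg soluble lysate protein dot-blotted onto nitrocellulose and probed with rabbit anti-mouse COX-2 or 5-LO, HRP anti-rabbit secondary and OPD colour. Intensity normalised to β-actin dots; four repeats.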

[18] = tested on: RAW264.7; assay: Effect on inflammatory mediators in mouse RAW264.7 cells assessed as COX-2 accumulation at 20 uM after 24 hrs by dot immunoblotting; format: functional; method in brief: as §3
[19] = tested on: RAW264.7; assay: Effect on inflammatory mediators in LPS-stimulated mouse RAW264.7 cells assessed as COX-2 accumulation at 20 uM after 24 hrs by dot immunoblotting; format: functional; method in brief: as §3
[20] = tested on: RAW264.7; assay: Effect on inflammatory mediators in LPS-stimulated mouse RAW264.7 cells assessed as 5-LO accumulation at 20 uM after 24 hrs by dot immunoblotting; format: functional; method in brief: as §3

Structure (SMILES) | IC50 [1] | SC50 [2] | Activity [3] | Activity [4] | Activity [5] | Activity [6] | Activity [7] | Activity [8] | Activity [9] | Activity [10] | Activity [11] | Activity [12] | Activity [13] | Activity [14] | Activity [15] | Activity [16] | Activity [17] | Activity [18] | Activity [19] | Activity [20]
CCOC(=O)COc1nc(-c2ccc3c(c2)CCCC3)cc(-c2ccc(C(C)C)cc2)c1C#N | > 50 µM | 81.4 µg/mL | 18.7% | 72.45 pg | 50.5 pg | 31.3% | 11.9% | 1.05 | Active | 3.19 nmol | 38.7% | 2810.66 pg | Active | 2870.5 pg | 110.54 nmol | 2.36 |  |  |  | 
CC(C)c1ccc(-c2cc(-c3ccc4c(c3)CCCC4)nc(OCC(=O)NCc3ccccc3)c2C#N)cc1 | 9.9 µM | 24.6 µg/mL | 20.6% | 69.65 pg | 48.15 pg | 20.1% | 21.7% | 3.44 | Active | 10.19 nmol | 61.7% | 615.33 pg |  | 3260.2 pg | 32.75 nmol | 2.22 |  |  |  | 
COc1ccc(-c2cc(-c3ccc4c(c3)CCCC4)nc(NCc3ccccc3)c2C#N)cc1OC | 4.9 µM | 38.4 µg/mL | 46.3% | 2460.46 pg | 31.29 pg | 99.2% | 30.2% | 3.54 | inactive | 720.91 nmol | 94.7% | 5520.55 pg | inactive | 3010.66 pg | 915.9 nmol | 2.95 |  |  |  | 
CC(C)c1ccc(-c2cc(-c3ccc4c(c3)CCCC4)nc(Cl)c2C#N)cc1 | 8.4 µM | > 100 µg/mL | 28.7% | 350.05 pg | 45.39 pg | 80.1% | 29.5% | 1.1 |  | 439.13 nmol | 94.6% | 5110.4 pg | inactive | 2870.25 pg | 611.68 nmol | 0.92 | 29.5% | 28.7% | 80.1% | 94.6%
CCOC(=O)COc1nc(-c2ccc3c(c2)CCCC3)cc(-c2ccc(OC)c(OC)c2)c1C#N | 26.2 µM | 55.7 µg/mL | 27.5% | 66.57 pg | 22.4 pg | 68.7% | 21.9% | 2.47 |  | 2.65 nmol | 79.6% | 3945.11 pg |  | 2954.2 pg | 388.4 nmol | 2.01 |  |  |  | 
CC(C)c1ccc(-c2cc(-c3ccc4c(c3)CCCC4)nc(OCC(=O)NN)c2C#N)cc1 | 27.7 µM | 42.5 µg/mL | 63.1% | 1364.75 pg | 43.6 pg | 92.6% | 33.12% | 0.99 |  | 440.24 nmol | 91.8% | 5754.5 pg |  | 3405.5 pg | 596.4 nmol | 0.81 |  |  |  | 
